Laboratory results: article PMC4184705 (Pharmacology Research & Perspectives, 2014)

What was measured:
[1] = 2 mg oral midazolam dose; sample collection at 0.25 h; ref Winter et al. [2013]; cited from earlier work
[2] = Safety: adverse event reports and clinical laboratory assessments; format: in vivo, human
In short: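 Open-label parallel-group study in postmenopausal women with osteoporosis, randomised 2:1. […] Group B received midazolam only. Adverse events recorded at any time through day 47 follow-up. Clinical laboratory tests at screening (21 days pre-treatment) and day 17. All treated subjects analysed.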

[3] = Plasma midazolam pharmacokinetics after 2 mg oral doses on day 1 and day 16; conditions: for AUC(0-t) / AUC(0-inf) / Cmax / half-life: human, plasma; for AUC(0-inf): AUCinf; for half-life: t1/2, Group B (midazolam alone)
[4] = system: CYP3A4; conditions: healthy volunteers; ref Gupta et al. [2012]; cited from earlier work
[5] = 60 mg SC dose; ref Bekker et al. [2004]; cited from earlier work
[6] = system: RANKL; test: Serum C-telopeptide; format: in vivo, human; conditions: Group A; denosumab 60 mg SC on day 2
[7] = system: CYP3A4; format: in vivo, human; conditions: single 60 mg SC dose of denosumab; postmenopausal women with osteoporosis
[8] = Serum denosumab concentration by validated ELISA; format: in vivo, human; conditions: day 16 (14 days after a 60 mg SC dose); Group A
[9] = Group A (midazolam + denosumab), N = 17
[10] = Group B (midazolam alone), period effect, n = 8
[11] = po, 2 mg, Group B (midazolam alone), day 1, 2 mg oral, mean (SD), N = 8
[12] = po, 2 mg, Group B (midazolam alone), day 16, 2 mg oral, mean (SD), N = 8

In the case of `Cc1ncc2n1-c1ccc(Cl)cc1C(c1ccccc1F)=NC2` [midazolam], the “mean Cmax” value [1] is listed as 11.9 ng/mL, the somnolence incidence ([2]; Group A, day 1 (prior to administration of denosumab), 7 of 19 subjects) is listed as 37% and the somnolence incidence ([2]; Group B, day 1, 2 of 8 subjects) is listed as 25%. The somnolence incidence ([2]; day 16 (after the second midazolam dose)) was “no subjects”, the somnolence incidence ([2]; days 2 to 15) was “no subjects” and the “changes in clinical laboratory values from baseline” value ([2]; screening to day 17) was “unremarkable”. The “deaths, withdrawal due to adverse events, serious adverse events” value ([2]; whole study) was “No deaths, withdrawal due to adverse events, or serious adverse events”, the “AUC0–inf, ratio of day 16/day 1, LS mean” value [3, 9] was 1.02 and the “AUC0–t, ratio of day 16/day 1, LS mean” value [3, 9] was 1.02. For the same compound, the “Cmax, ratio of day 16/day 1, LS mean” value [3, 9] was 1.04, the AUCinf ([3]; Group A, day 1, midazolam 2 mg oral, mean (SD), N = 17) was 35.6 (16.4) ng·h/mL and the Tmax ([3]; Group B (midazolam alone), day 16, 2 mg oral, median (range), N = 8) was 0.5 (0.5–1.0) hr. For the same compound, the “AUC0–inf, point estimate for the ratio of the least square means (day 16/day 1)” value [3, 10] was 0.98, the “AUC0–t, point estimate for the ratio of the least square means (day 16/day 1)” value [3, 10] was 0.98 and the “Cmax, point estimate for the ratio of the least square means (day 16/day 1)” value ([3]; Group B (midazolam alone), period effect, n = 8, 90% CI 0.82 to 1.33) was 1.05. It also gave an AUC(0-t) ([3]; oral) of 31 ng·h/mL, an AUC(0-t) ([3]; po, 2 mg) of 30.4 ng·h/mL and an AUC(0-inf) [3, 11] of 31 ng·h/mL. For the same compound, the AUC(0-inf) [3, 12] was 29.3 ng·h/mL, the Cmax [3, 11] was 11.3 ng/mL and the Cmax [3, 12] was 10.9 ng/mL. For the same compound, the half-life ([3]; po, 2 mg, day 1, 2 mg oral, mean (SD), N = 8) was 6.2 h and the half-life ([3]; po, 2 mg, day 16, 2 mg oral, mean (SD), N = 8) was 6.22 h.
For `C[C@@H]1CCN(C(=O)CC#N)C[C@@H]1N(C)c1ncnc2[nH]ccc12` [tofacitinib], the “effects on CYP3A4 activity (midazolam pharmacokinetics)” value [4] is given as “lack of effects”.
For “denosumab: fully human monoclonal immunoglobulin G2 (IgG2) that binds to and neutralizes RANKL activity”, the “time by which maximal pharmacodynamic effects are observed” value [5] is listed as no more than 1 week, the “sCTX concentrations on day 16 lower than those on day 2, on average” value [6] is listed as roughly 81% and the “effect on CYP3A4 activity (based on midazolam pharmacokinetics)” value [7] is listed as “no effect”. The “serum denosumab concentration, mean (SD)” value [8] was 5790 (1800) ng/mL.
